{
  "source": "ChEMBL document CHEMBL5653606",
  "about": "(J Pharmacol Exp Ther, 2011)",
  "key": {"Rattus norvegicus [1]": {"system": "Rattus norvegicus", "assay": "Antihyperalgesic activity in MIA induced Sprague-Dawley rat assessed as increased joint compression thresholds at 0.3 to 3 mg/kg, po administered for 1 day and measured after 2 to 4 hrs", "type": "functional, organism-based", "details": "dose 0.3-3 mg/kg", "procedure,_shortened": "(§1)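 Male Sprague-Dawley rats (220–270 g), isoflurane-anesthetized, given 2 mg MIA in 0.9% saline (50 μl) intra-articular into the knee. From day 14, oral dosing at 10 ml/kg once daily for 3 days in 4% 2-hydroxypropyl-β-cyclodextrin/1% ethanol in 0.01 M HCl. Celecoxib 30 mg/kg in 0.5% methylcellulose twice daily. Joint compression threshold by digital Randall-Selitto at 2 and 4 h postdose on days 1 and 3; n = 10/group.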"}, "Rattus norvegicus [2]": {"system": "Rattus norvegicus", "assay": "Antihyperalgesic activity in CFA induced Sprague-Dawley rat assessed as partial reduction of mechanical allodynia at 3 mg/kg, po in presence of CB2 antagonist SR144528 by von frey test", "type": "functional, organism-based", "procedure,_shortened": "(§2)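 Male Sprague-Dawley rats (200–250 g) given 150 μl CFA (1 mg/ml in mineral oil) intraplantar in the hind paw. Mechanical paw withdrawal thresholds read with Von Frey hairs on day 5 postinjection. Dosed orally as nanocrystalline suspension in 2% polyvinylpyrrolidone/0.15% SDS in water, 10 ml/kg. PWTs taken 4 h postdose for dose-response, or at 1, 2, 4, 8, 24 h for time course.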"}, "Mus musculus [3]": {"system": "Mus musculus", "assay": "Antinociceptive activity in C57BL6/J mouse assessed as thermal tail immersion at 1 to 10 mg/kg, po administered for 4 hrs", "type": "functional, organism-based", "details": "dose 1-10 mg/kg", "procedure,_shortened": "(§3)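 Male C57BL/6J mice, 7 weeks old, n = 8/group, dosed orally at 1 or 10 mg/kg in PEG 300 (4 ml/kg). Tetrad tested 4 h postdose: locomotor activity, tail-immersion thermal nociception, catalepsy (assessed 60 s), body temperature. Means ± S.E.M. versus vehicle.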"}, "[4]": {"assay": "Ratio of drug concentration in rat brain to plasma at 1 mg/kg, po administered for 4 hrs by LC/MS analysis", "type": "ADME, organism-based", "details": "brain and plasma", "procedure,_shortened": "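Male Sprague-Dawley rats received a single oral dose of 1 mg/kg. Plasma (ng/ml) and brain (ng/g tissue) drug levels were measured at 1, 2, 4, 8 and 24 h after dosing.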"}, "[5]": {"target": "T1, Fatty-acid amide hydrolase 1 (Rattus norvegicus) (UniProt P97612)", "T1 sequence (whole entry)": "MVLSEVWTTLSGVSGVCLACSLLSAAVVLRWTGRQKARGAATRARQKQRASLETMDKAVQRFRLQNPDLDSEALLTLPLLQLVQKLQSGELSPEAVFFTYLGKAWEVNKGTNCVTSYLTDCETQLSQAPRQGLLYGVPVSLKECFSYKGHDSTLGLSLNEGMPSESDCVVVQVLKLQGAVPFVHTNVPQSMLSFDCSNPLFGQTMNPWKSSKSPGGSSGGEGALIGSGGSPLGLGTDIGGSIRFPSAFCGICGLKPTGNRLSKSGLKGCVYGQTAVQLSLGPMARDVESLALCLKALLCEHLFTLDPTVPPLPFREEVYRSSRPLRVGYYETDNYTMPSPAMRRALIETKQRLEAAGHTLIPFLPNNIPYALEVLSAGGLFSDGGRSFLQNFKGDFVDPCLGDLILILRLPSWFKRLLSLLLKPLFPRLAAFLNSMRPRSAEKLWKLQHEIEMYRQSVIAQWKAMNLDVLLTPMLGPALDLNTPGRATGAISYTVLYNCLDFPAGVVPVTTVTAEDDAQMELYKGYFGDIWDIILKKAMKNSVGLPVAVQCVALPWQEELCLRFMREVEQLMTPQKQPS", "assay": "In vivo inhibition of FAAH in CFA induced Sprague-Dawley rat plasma assessed as elevation of NAE level at 0.1 to 10 mg/kg, po", "type": "functional, organism-based", "details": "dose 0.1-10 mg/kg", "procedure,_shortened": "(§4)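 Lipid (NAE) levels in rat brain and plasma measured by LC/MS after oral dosing in CFA rats; n = 3 rats/group. Time-course samples taken at 1, 2, 4, 8, 24 h after 1 mg/kg.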"}, "[6]": {"target": "T2, Fatty-acid amide hydrolase 1 (Rattus norvegicus, UniProt P97612)", "T2 sequence (P97612 whole entry)": "T1 sequence (whole entry)", "assay": "Inhibition of rat FAAH assessed as kinact/Ki ratio incubated for 15 min in presence of glutamate dehydrogenase by 384-well format microplate reader assay"}, "Rattus norvegicus [7]": {"system": "Rattus norvegicus", "assay": "Antihyperalgesic activity in CFA induced Sprague-Dawley rat assessed as inhibition of mechanical allodynia at 1 mg/kg, po measured for 1 to 24 hrs by von frey test", "type": "functional, organism-based", "details": "time 1-24 hrs", "procedure,_shortened": "as §2"}, "Mus musculus [8]": {"system": "Mus musculus", "assay": "Antinociceptive activity in C57BL6/J mouse assessed as effect in catalepsy at 1 to 10 mg/kg, po administered for 4 hrs", "type": "functional, organism-based", "details": "dose 1-10 mg/kg", "procedure,_shortened": "as §3"}, "[9]": {"target": "T1, Fatty-acid amide hydrolase 1 (Rattus norvegicus)", "assay": "In vivo inhibition of FAAH in CFA induced Sprague-Dawley rat brain at 1 mg/kg, po measured for 1 to 24 hrs", "type": "functional, organism-based", "details": "time 1-24 hrs", "procedure,_shortened": "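Brain and blood leukocyte membrane fractions from CFA rats after oral dosing. FAAH activity measured with 3H-labeled AEA substrate, quantifying released 3H-ethanolamine; n = 3 rats/group. Time course sampled at 1, 2, 4, 8, 24 h after 1 mg/kg.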"}, "[10]": {"target": "T1, Fatty-acid amide hydrolase 1 (Rattus norvegicus)", "assay": "In vivo inhibition of FAAH in CFA induced Sprague-Dawley rat brain assessed as elevation of NAE level at 0.1 to 10 mg/kg, po", "type": "functional, organism-based", "details": "dose 0.1-10 mg/kg", "procedure,_shortened": "as §4"}, "Rattus norvegicus [11]": {"system": "Rattus norvegicus", "assay": "Antihyperalgesic activity in CFA induced Sprague-Dawley rat assessed as complete reduction of mechanical allodynia at 3 mg/kg, po in presence of CB1 antagonist SR141716 and CB2 antagonist SR144528 by von frey test", "type": "functional, organism-based", "procedure,_shortened": "as §2"}, "Mus musculus [12]": {"system": "Mus musculus", "assay": "In vivo inhibition of rhodamine-azide tagged FAAH expressed in mouse brain at 1 mg/kg, po by CC-ABPP method based in-gel fluorescence scanning analysis", "type": "functional, organism-based"}, "[13]": {"target": "T1, Fatty-acid amide hydrolase 1 (Rattus norvegicus)", "assay": "In vivo inhibition of FAAH in CFA induced Sprague-Dawley rat plasma at 1 mg/kg, po measured for 1 to 24 hrs", "type": "functional, organism-based", "details": "time 1-24 hrs"}, "[14]": {"assay": "Brain concentration in rat at 1 mg/kg, po administered for 4 hrs by LC/MS analysis", "type": "ADME, organism-based", "details": "read-out: Ct", "procedure,_shortened": "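Rats dosed orally at 1 mg/kg. Plasma and brain concentrations measured at 1, 2, 4, 8 and 24 h.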"}, "Mus musculus [15]": {"system": "Mus musculus", "assay": "Antinociceptive activity in C57BL6/J mouse assessed as effect in locomotive activity at 1 to 10 mg/kg, po administered for 4 hrs", "type": "functional, organism-based", "details": "dose 1-10 mg/kg", "procedure,_shortened": "as §3"}, "[16]": {"target": "T2, Fatty-acid amide hydrolase 1", "assay": "Inhibition of rat FAAH assessed as kinact/Ki ratio incubated for 30 min in presence of glutamate dehydrogenase by 384-well format microplate reader assay"}, "[17]": {"assay": "Tmax in rat at 5 mg/kg, po measured upto 24 hrs by LC/MS analysis", "type": "ADME, organism-based", "details": "in vivo"}, "Rattus norvegicus [18]": {"system": "Rattus norvegicus", "assay": "Antihyperalgesic activity in MIA induced Sprague-Dawley rat assessed as reduction in mechanical allodynia at 3 mg/kg, po administered for 1 day and measured after 2 to 4 hrs", "type": "functional, organism-based", "procedure,_shortened": "as §1"}},
  "note": "The source made the active and inactive calls.",
  "data": [
    {"compound": "O=C(Nc1cccnn1)N1CCC(=Cc2cccc(Oc3ccc(C(F)(F)F)cn3)c2)CC1", "values": [
      {"measurement": "Activity", "setting": "Rattus norvegicus [1]", "result": "Active"},
      {"measurement": "Activity", "setting": "Rattus norvegicus [2]", "result": "Active"},
      {"measurement": "Activity", "setting": "Mus musculus [3]", "result": "Toxic"},
      {"measurement": "Kp at 4 h", "setting": "[4]", "result": 1.6},
      {"measurement": "inhibition", "setting": "[5]", "result": "Active"},
      {"measurement": "IC50", "setting": "[6]", "result": 26.7, "unit": "nM"},
      {"measurement": "Activity", "setting": "Rattus norvegicus [7]", "result": "Active"},
      {"measurement": "Activity", "setting": "Mus musculus [8]", "result": "Non-Toxic"},
      {"measurement": "inhibition", "setting": "[9]", "result": "Active"},
      {"measurement": "inhibition", "setting": "[10]", "result": "Active"},
      {"measurement": "Activity", "setting": "Rattus norvegicus [11]", "result": "Active"},
      {"measurement": "inhibition", "setting": "Mus musculus [12]", "result": "Active"},
      {"measurement": "inhibition", "setting": "[13]", "result": "Active"},
      {"measurement": "concentration at 4 h", "setting": "[14]", "result": 870, "unit": "nM"},
      {"measurement": "Activity", "setting": "Mus musculus [15]", "result": "Non-Toxic"},
      {"measurement": "IC50", "setting": "[16]", "result": 11.1, "unit": "nM"},
      {"measurement": "Tmax", "setting": "[17]", "result": 2, "unit": "h"},
      {"measurement": "Activity", "setting": "Rattus norvegicus [18]", "result": "Active"}
    ]}
  ]
}
